Assay outcomes deposited in PubChem by Broad Institute.
This excerpt belongs to a sample that is enriched for hits.
INS-1E ATP HTS = rescue of cytokine-induced death in INS-1E beta cells; INS-1E cytokine-induced death, ATP luminescence, 48 h; normalised: neutral wells 0, positive control 100; protection from cytokine-induced ATP loss, % at 10 µM; 0.1% of 20,000 active; AID 488910;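 active = mean replicate protection from cytokine-induced ATP loss at least 50% and at least 75% of replicates each reaching 50%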
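Assay system – rat INS-1E insulinoma cell line · Quantity – 8000 cells per well · Buffer or medium – RPMI without phenol red, 5% FBS · Schedule – 48 h co-treatment, 10 min post-lysis read · Technique – luminescent ATP assay (CellTiter-Glo)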
T cruzi HTS = blocks T. cruzi growth inside host cells | AID 651903 | intracellular Trypanosoma cruzi in host cells, plate reader | 4.9% of 22,000 active | activity score (inhibition), % at 5.01 µM; in the data active = activity score above about 55%;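 note: parasites and compound incubated about four days before reading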
A1 apoptosis 2 = A1 inhibition read as caspase activation; MEF A1-2A-BIM cells, caspase-Glo luminescence, 3 h; percent of clofoctol response, DMSO zero; caspase activation, % (test concentration not listed); 24,000 tested, under 10 active; AID 2465; in the data active = caspase activation above about 5.9%
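Material: A1-2A-BIM-expressing MEF cells. Buffer or medium: RPMI-1640 plus 10% FBS. Incubation: cells settled overnight, compound exposure 3 h at 37 °C, 5% CO2. Signal: Caspase-Glo 3/7 luminescence, 1 h at room temperature.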
Each line names hits and unclear results; the compound was inactive in the other large screens.

C[C@H](CO)N1C[C@H](C)[C@H](CN(C)Cc2ccc3c(c2)OCO3)Oc2ccc(NC(=O)Nc3ccc(C(F)(F)F)cc3)cc2CC1=O	T cruzi HTS 74.3
C[C@H](CO)N1C[C@H](C)[C@@H](CN(C)Cc2ccc(C(=O)O)cc2)Oc2c(NC(=O)c3ccncc3)cccc2C1=O	none
Cc1cccc(CN(C)C[C@@H]2Oc3ncc(C#Cc4ccccc4)cc3C(=O)N([C@H](C)CO)C[C@@H]2C)c1	T cruzi HTS 74 (no result: INS-1E ATP HTS)
C[C@@H]1CN([C@@H](C)CO)C(=O)Cc2cc(NC(=O)Nc3ccc(C(F)(F)F)cc3)ccc2O[C@@H]1CN(C)Cc1ccc(C(=O)Nc2ccccc2N)cc1	T cruzi HTS 83.8 (no result: A1 apoptosis 2)
O=C(N/N=C/c1ccc(-c2ccccc2)c(F)c1)c1ccccn1	none
NC(=O)COc1ccc(/C=N/NC(=O)c2cccc(C(=O)NO)c2)cc1	none (no result: A1 apoptosis 2)
C=CCN1C(=O)[C@]2(O[C@H](CCO)[C@@H]([Si](C)(C)c3ccc(OC)cc3)[C@@H]2C)c2cc(I)ccc21	A1 apoptosis 2 9.0 (no result: INS-1E ATP HTS, T cruzi HTS)
CCO/N=[N+](\[O-])N1CCCC1	none (no result: INS-1E ATP HTS, T cruzi HTS)
O=C(CCCCCCC(=O)N/N=C/c1ccoc1)NO	none (no result: INS-1E ATP HTS, T cruzi HTS)
O=c1[nH]c(=O)c2cc(Br)ccc2[nH]1	none (no result: INS-1E ATP HTS, T cruzi HTS)
C[C@H]1CCCCO[C@@H](CN(C)C(=O)NC2CCCCC2)[C@@H](C)CN([C@@H](C)CO)C(=O)c2cc(NS(=O)(=O)c3ccccc3)ccc2O1	none (no result: INS-1E ATP HTS, T cruzi HTS)
C[C@H]1CN([C@@H](C)CO)C(=O)c2cccc(NC(=O)c3nc4ccccc4s3)c2O[C@@H]1CN(C)Cc1ccc(Cl)c(Cl)c1	T cruzi HTS 65
O=C(CCCCCCC(=O)N/N=C/c1nccs1)NO	none (no result: INS-1E ATP HTS, T cruzi HTS)
CN1C(=O)N[C@@H]2c3ccccc3O[C@@]1(CO)[C@@H]2COC(=O)c1ccccc1	none (no result: INS-1E ATP HTS, T cruzi HTS)
COc1ccc(NC(=O)Nc2ccc3c(c2)C(=O)N([C@H](C)CO)C[C@H](C)[C@H](CN(C)Cc2ccc(Cl)c(Cl)c2)OCCCC[C@@H](C)O3)cc1	T cruzi HTS 64 (no result: A1 apoptosis 2)
COc1ccc([Si](C)(C)[C@H]2[C@H](CCn3cc([C@H](O)c4ccccc4)nn3)O[C@@]3(C(=O)N(Cc4ccc(N5CCOC5=O)cc4)c4ccccc43)[C@@H]2C)cc1	none (no result: INS-1E ATP HTS, T cruzi HTS)
COc1ccc(S(=O)(=O)Nc2ccc3c(c2)CC(=O)N([C@H](C)CO)C[C@@H](C)[C@@H](CN(C)Cc2ccc(Oc4ccccc4)cc2)O3)cc1	T cruzi HTS 70
Cc1ccc(S(=O)(=O)N(C)C[C@@H]2Oc3ccc(NC(=O)c4ccncc4)cc3C(=O)N([C@H](C)CO)C[C@@H]2C)cc1	T cruzi HTS 63 (no result: A1 apoptosis 2)
COc1ccc(-c2cnc3c(c2)C(=O)N([C@H](C)CO)C[C@H](C)[C@H](CN(C)S(=O)(=O)c2ccc(OC)cc2)O3)cc1	none (no result: INS-1E ATP HTS)
C[C@@H]1CN([C@@H](C)CO)C(=O)c2cccc(NC(=O)c3nc4ccccc4s3)c2O[C@H]1CN(C)Cc1ccc2c(c1)OCO2	T cruzi HTS 61.2
O=C(N/N=C/c1cc(Br)cs1)c1ccccn1	none
COc1ccc(S(=O)(=O)Nc2ccc3c(c2)CC(=O)N([C@@H](C)CO)C[C@H](C)[C@H](CN(C)Cc2ccc(Cl)c(Cl)c2)O3)cc1	T cruzi HTS 73 (no result: A1 apoptosis 2)
COc1ccc(S(=O)(=O)N(C)C[C@@H]2Oc3c(NC(=O)Nc4cccc5ccccc45)cccc3C(=O)N([C@H](C)CO)C[C@@H]2C)cc1	none
C[C@H](CO)N1C[C@H](C)[C@H](CN(C)C(=O)Nc2ccccc2)Oc2c(NC(=O)c3ccncc3)cccc2C1=O	T cruzi HTS 78
COCCOC(=O)N1C(=O)[C@@]2(c3cc(C#CCC(C(=O)OC)C(=O)OC)ccc31)[C@H](C(N)=O)[C@H]1C(=O)O[C@H](c3ccccc3)[C@H](c3ccccc3)N1[C@@H]2c1ccccc1OCCO	none (no result: INS-1E ATP HTS, T cruzi HTS)
C[C@@H]1CN([C@H](C)CO)C(=O)c2cccc(NC(=O)c3ccc(-c4nccs4)cc3)c2O[C@@H]1CN(C)Cc1ccc2c(c1)OCO2	none
COC(=O)CCCCCCC(=O)N/N=C/c1ccc(C)o1	none (no result: A1 apoptosis 2)
Cc1noc(C)c1S(=O)(=O)Nc1ccc2c(c1)C(=O)N([C@@H](C)CO)C[C@@H](C)[C@@H](CN(C)Cc1ccc(C(=O)Nc3ccccc3N)cc1)O2	none
COc1ccc(NC(=O)Nc2ccc3c(c2)C(=O)N([C@@H](C)CO)C[C@H](C)[C@@H](CN(C)Cc2ccc(Cl)c(Cl)c2)OCCCC[C@@H](C)O3)cc1	none (no result: INS-1E ATP HTS, T cruzi HTS)
O=C(N/N=C/c1ccccc1C(=O)O)c1ccccn1	none
COc1ccc(/C=N/NC(=O)CCCCCCC(=O)Nc2ccccc2O)cc1OC	none
C[C@H](CO)N1C[C@H](C)[C@H](CN(C)S(=O)(=O)c2cccc(F)c2)Oc2ncc(Br)cc2C1=O	none (no result: INS-1E ATP HTS, A1 apoptosis 2)
COc1ccc(C#Cc2cnc3c(c2)C(=O)N([C@H](C)CO)C[C@H](C)[C@H](CN(C)Cc2ccccc2)O3)cc1OC	none (no result: INS-1E ATP HTS)
C[C@@H]1CN([C@H](C)CO)C(=O)c2cccc(NC(=O)c3ccncc3)c2O[C@@H]1CN(C)Cc1ccc(-c2ccccc2)cc1	T cruzi HTS 67
COc1ccc([Si](C)(C)[C@H]2[C@H](CCO)O[C@@]3(C(=O)N(Cc4ccccc4)c4ccc(NC(=O)[C@H](C)O)cc43)[C@@H]2C)cc1	none (no result: INS-1E ATP HTS, T cruzi HTS)
C[C@@H]1CN([C@@H](C)CO)C(=O)c2cc(NC(=O)Nc3cccc4ccccc34)ccc2O[C@@H]1CN(C)S(=O)(=O)c1ccc(F)cc1	none
C[C@H]1CN([C@@H](C)CO)C(=O)Cc2cc(NC(=O)Cc3cn(C)c4ccccc34)ccc2O[C@H]1CN(C)Cc1ccc(C(F)(F)F)cc1	T cruzi HTS 75
CNC[C@H]1OCCCC[C@@H](C)Oc2ccc(NC(=O)Nc3ccc4c(c3)OCO4)cc2C(=O)N([C@H](C)CO)C[C@@H]1C	none
C[C@H](CO)N1C[C@H](C)[C@H](CN(C)C(=O)Nc2cccc3ccccc23)Oc2ncc(-c3ccc(F)cc3)cc2C1=O	none
C[C@H](CO)N1C[C@H](C)[C@H](CN(C)Cc2cccc(C(F)(F)F)c2)Oc2ncc(Br)cc2C1=O	none (no result: INS-1E ATP HTS)
COc1ccc(S(=O)(=O)N(C)C[C@H]2OCCCC[C@@H](C)Oc3ccc(NS(=O)(=O)c4ccccc4)cc3C(=O)N([C@@H](C)CO)C[C@H]2C)cc1	none (no result: INS-1E ATP HTS, T cruzi HTS)
C[C@H](CO)N1C[C@H](C)[C@H](CN(C)C)Oc2ncc(C#CCN(C)C)cc2C1=O	none (no result: INS-1E ATP HTS, A1 apoptosis 2)
COC(=O)CCCCCCC(=O)N/N=C/c1cc(O)ccc1Br	none
C[C@H](CO)N1C[C@H](C)[C@@H](CN(C)Cc2ccc(C(F)(F)F)cc2)Oc2c(NC(=O)c3nc4ccccc4s3)cccc2C1=O	T cruzi HTS 62 (no result: A1 apoptosis 2)
C[C@H](CO)N1C[C@H](C)[C@H](CN(C)Cc2ccc3c(c2)OCO3)Oc2c(NC(=O)c3cnccn3)cccc2C1=O	none (no result: A1 apoptosis 2)
CC(/C=C/C(=O)NO)=C\c1ccccc1OCc1cn(-c2cccc(C(=O)N3CCN(c4ccccc4)CC3)c2)nn1	none (no result: INS-1E ATP HTS, T cruzi HTS)
C[C@H]1CN([C@@H](C)CO)C(=O)c2cc(NC(=O)Nc3ccc(C(F)(F)F)cc3)ccc2O[C@@H]1CN(C)CC1CCCCC1	none
